Measured values from ChEMBL document CHEMBL2203249, “Optimization of a small tropomyosin-related kinase B (TrkB) agonist 7,8-dihydroxyflavone active in mouse models of depression” (J Med Chem, 2012).
The source made the active and inactive calls. The calls are words filed in the database; no cut-off is given here.

Key:
[1] = Elimination half life in mouse at 10 mg/kg, po by HPLC analysis; type: ADME, organism-based; design: dose 10 mg/kg, route oral; conditions: in vivo, read-out: beta t1/2
Method in brief: (§1)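 Mice of 20–30 g, 6–8 weeks old, dosed i.v. or orally. Blood was drawn at 3, 10, 30, 60, 120, 240, 360 and 480 min into lithium-heparin tubes, spun at 2500 × g for 15 min at 4°C within 1 h and stored at −20°C. Plasma was analysed by HPLC, 3 mice per time point. AUC was calculated by the linear/log trapezoidal method.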

[2] = system: Liver microsomes; test: Metabolic stability in human liver microsomes assessed as formation of reactive metabolites at 1 uM after 1 hr; type: ADME, Microsome
[3] = Volume of distribution at steady state in mouse at 3 mg/kg, iv by HPLC analysis; type: ADME, organism-based; design: dose 3 mg/kg, route intravenous; conditions: in vivo, read-out: Vdss
Method in brief: (§2)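 Mice (20–30 g, 6–8 weeks old) were dosed i.v. or orally. Blood was drawn into lithium-heparin tubes at 3, 10, 30, 60, 120, 240, 360 and 480 min, with 3 mice per time point. Plasma was separated at 2500 × g for 15 min at 4°C within 1 h and stored at −20°C. Samples were analysed by HPLC, and AUC was calculated by the linear/log trapezoidal method.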

[4] = AUC last in mouse at 10 mg/kg, po by HPLC analysis; type: ADME, organism-based; design: time 0 - last, dose 10 mg/kg, route oral; conditions: plasma; method in brief: as §1
[5] = AUC last in mouse at 3 mg/kg, iv by HPLC analysis; type: ADME, organism-based; design: time 0 - last, dose 3 mg/kg, route intravenous; conditions: plasma; method in brief: as §1
[6] = Elimination half life in mouse at 3 mg/kg, iv by HPLC analysis; type: ADME, organism-based; design: dose 3 mg/kg, route intravenous; conditions: in vivo, read-out: beta t1/2; method in brief: as §1
[7] = Cmax in mouse at 10 mg/kg, po by HPLC analysis; type: ADME, organism-based; design: dose 10 mg/kg, route oral; conditions: in vivo; method in brief: as §1
[8] = biological target: T1, CYP1A2 (Homo sapiens, UniProt P05177); test: Inhibition of CYP1A2 at 3 uM; type: ADME
T1 sequence (P05177 whole entry): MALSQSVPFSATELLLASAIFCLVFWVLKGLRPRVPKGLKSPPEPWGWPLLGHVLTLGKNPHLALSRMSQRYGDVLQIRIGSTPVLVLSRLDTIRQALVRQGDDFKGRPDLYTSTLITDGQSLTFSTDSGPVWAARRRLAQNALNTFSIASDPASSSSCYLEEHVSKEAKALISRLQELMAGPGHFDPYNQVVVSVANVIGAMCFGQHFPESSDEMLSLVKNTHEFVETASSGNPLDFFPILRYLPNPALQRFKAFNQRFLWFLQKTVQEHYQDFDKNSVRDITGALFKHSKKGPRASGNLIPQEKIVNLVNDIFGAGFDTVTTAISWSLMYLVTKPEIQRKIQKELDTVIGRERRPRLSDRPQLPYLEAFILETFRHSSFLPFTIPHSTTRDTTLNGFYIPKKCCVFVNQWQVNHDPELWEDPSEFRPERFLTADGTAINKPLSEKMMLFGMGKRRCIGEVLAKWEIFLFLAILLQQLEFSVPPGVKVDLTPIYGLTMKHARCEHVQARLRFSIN
Method in brief: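 CYP inhibition was tested at 3 and 30 μM and reported as percent inhibition. The assay was run by a contract lab.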

[9] = AUC (infinity) in mouse at 10 mg/kg, po by HPLC analysis; type: ADME, organism-based; design: time infinity, dose 10 mg/kg, route oral; conditions: plasma; method in brief: as §1
[10] = biological target: BDNF/NT-3 growth factors receptor (Rattus norvegicus) (UniProt Q63604); test: Agonist activity at TrkB receptor in rat primary neurons assessed as TrkB phosphorylation at tyrosine 816 at 500 nM after 15 mins by immunoblotting analysis; type: functional
BDNF/NT-3 growth factors receptor (Rattus norvegicus), sequence (Q63604 whole entry): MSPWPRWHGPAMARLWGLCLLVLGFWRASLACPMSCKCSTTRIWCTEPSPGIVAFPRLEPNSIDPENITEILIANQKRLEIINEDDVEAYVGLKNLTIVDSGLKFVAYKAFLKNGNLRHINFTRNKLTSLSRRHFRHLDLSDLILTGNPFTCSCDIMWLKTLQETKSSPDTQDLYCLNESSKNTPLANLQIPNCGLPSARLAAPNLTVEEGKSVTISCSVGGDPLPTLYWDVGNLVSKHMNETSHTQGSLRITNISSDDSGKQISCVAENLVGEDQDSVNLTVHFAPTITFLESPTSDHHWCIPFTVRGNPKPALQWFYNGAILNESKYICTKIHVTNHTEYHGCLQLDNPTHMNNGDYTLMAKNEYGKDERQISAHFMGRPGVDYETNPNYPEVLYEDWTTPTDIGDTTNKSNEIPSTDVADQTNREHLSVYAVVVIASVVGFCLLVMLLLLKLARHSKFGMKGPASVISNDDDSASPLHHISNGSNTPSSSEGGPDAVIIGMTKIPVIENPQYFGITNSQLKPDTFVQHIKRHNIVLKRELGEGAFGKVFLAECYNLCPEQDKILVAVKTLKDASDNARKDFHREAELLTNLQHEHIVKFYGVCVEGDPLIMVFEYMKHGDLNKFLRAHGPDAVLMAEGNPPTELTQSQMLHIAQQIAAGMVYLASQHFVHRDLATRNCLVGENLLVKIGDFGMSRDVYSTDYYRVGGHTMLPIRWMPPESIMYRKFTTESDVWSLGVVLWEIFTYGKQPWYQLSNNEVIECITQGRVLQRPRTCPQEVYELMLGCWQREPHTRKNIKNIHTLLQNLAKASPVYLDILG
Method in brief: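 Primary cortical cultures from E17 rat embryos were exposed to 500 nM for 15 min. Lysates were immunoblotted for p-TrkB and p-Akt (20 μg per lane). Two replicate experiments.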

[11] = system: Mus musculus; test: Agonist activity at TrkB receptor in C57BL/J6 mouse brain assessed as Akt phosphorylation at serine 473 in hippocampus at 1 mg/kg, po after 2 hrs by immunoblotting analysis; type: functional, organism-based; design: dose 1 mg/kg
Method in brief: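 Hippocampus from male C57BL/6J mice was taken 2 h after a single 1 mg/kg oral dose. Brain was homogenised and ultracentrifuged, and 40 μg supernatant was immunoblotted for p-TrkB, p-Akt and p-MAPK.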

[12] = AUC (infinity) in mouse at 3 mg/kg, iv by HPLC analysis; type: ADME, organism-based; design: time infinity, dose 3 mg/kg, route intravenous; conditions: plasma; method in brief: as §1
[13] = organism: Mus musculus; test: Agonist activity at TrkB receptor in C57BL/J6 mouse brain assessed as TrkB phosphorylation at tyrosine 706 in hippocampus at […] by immunoblotting analysis; type: functional, organism-based
[14] = Tmax in mouse at 10 mg/kg, po by HPLC analysis; type: ADME, organism-based; design: dose 10 mg/kg, route oral; conditions: in vivo; method in brief: as §2
[15] = system: Mus musculus; test: Agonist activity at TrkB receptor in C57BL/J6 mouse brain assessed as Akt phosphorylation at serine 473 in hippocampus at 2.5 mg/kg, po after 2 hrs by immunoblotting analysis; type: functional, organism-based; design: dose 2.5 mg/kg
[16] = system: HepG2; test: Cytotoxicity against human HepG2 cells assessed as cell death upto 100 uM after 24 hrs by LDH assay; type: cell-based; conditions: hepg2, 24 h
Method in brief: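 HepG2 cells were exposed to a range of concentrations up to 100 μM for 24 h, and cytotoxicity was measured by LDH release. n=3.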

[17] = Total body clearance in mouse at 3 mg/kg, iv by HPLC analysis; type: ADME, organism-based; design: dose 3 mg/kg, route intravenous; conditions: in vivo; method in brief: as §2
[18] = system: Mus musculus; test: Agonist activity at TrkB receptor in C57BL/J6 mouse brain assessed as TrkB phosphorylation at tyrosine 816 in dentate gyrus at 2.5 mg/kg, po administered qd for 21 days by immunohistochemical staining; type: functional, organism-based; design: dose 2.5 mg/kg
Method in brief: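 Mice were gavaged with 2.5 mg/kg/day for 21 days and perfused with 4% paraformaldehyde. Paraffin sections of 6 μm had antigen retrieval by boiling in 10 mM citrate, pH 6.0. Sections were stained with anti-p-TrkB 816 at 1:300 and anti-TrkB at 1:50, with fluorescent secondaries and DAPI, and dentate gyrus was examined.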

[19] = biological target: Voltage-gated inwardly rectifying potassium channel KCNH2 (Homo sapiens, UniProt Q12809); test: Inhibition of human ERG
Voltage-gated inwardly rectifying potassium channel KCNH2, sequence (Q12809 whole entry): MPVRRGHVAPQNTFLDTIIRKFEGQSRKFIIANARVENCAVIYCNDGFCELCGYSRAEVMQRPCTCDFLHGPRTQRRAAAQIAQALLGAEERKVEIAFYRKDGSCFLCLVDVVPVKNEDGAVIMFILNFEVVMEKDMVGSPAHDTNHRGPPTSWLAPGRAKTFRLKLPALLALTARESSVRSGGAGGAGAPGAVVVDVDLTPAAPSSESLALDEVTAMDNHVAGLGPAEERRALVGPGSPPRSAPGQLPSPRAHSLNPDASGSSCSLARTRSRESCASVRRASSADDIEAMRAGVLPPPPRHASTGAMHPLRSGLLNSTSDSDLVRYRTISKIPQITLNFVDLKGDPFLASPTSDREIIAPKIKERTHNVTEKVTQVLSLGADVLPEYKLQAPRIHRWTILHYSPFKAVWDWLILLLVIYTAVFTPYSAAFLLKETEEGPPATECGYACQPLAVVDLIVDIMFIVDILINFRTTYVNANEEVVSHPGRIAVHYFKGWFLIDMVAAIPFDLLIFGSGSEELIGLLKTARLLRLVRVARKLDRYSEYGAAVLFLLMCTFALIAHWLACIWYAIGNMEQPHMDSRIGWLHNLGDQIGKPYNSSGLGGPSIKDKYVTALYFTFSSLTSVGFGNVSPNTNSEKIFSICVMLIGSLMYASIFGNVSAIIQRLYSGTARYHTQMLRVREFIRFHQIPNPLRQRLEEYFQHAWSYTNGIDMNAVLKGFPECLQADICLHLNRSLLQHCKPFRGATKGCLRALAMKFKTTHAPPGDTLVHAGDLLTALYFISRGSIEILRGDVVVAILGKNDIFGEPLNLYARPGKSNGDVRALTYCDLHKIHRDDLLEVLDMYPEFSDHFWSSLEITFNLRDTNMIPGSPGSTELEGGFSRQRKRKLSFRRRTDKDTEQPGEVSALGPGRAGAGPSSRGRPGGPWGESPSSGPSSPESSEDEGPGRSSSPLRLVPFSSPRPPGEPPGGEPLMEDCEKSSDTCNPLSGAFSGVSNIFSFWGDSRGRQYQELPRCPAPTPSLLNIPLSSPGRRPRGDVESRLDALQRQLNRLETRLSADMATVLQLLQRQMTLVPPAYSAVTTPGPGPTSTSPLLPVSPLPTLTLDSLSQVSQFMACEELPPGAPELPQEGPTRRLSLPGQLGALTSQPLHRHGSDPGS

[20] = Volume of distribution in mouse at 3 mg/kg, iv by HPLC analysis; type: ADME, organism-based; design: dose 3 mg/kg, route intravenous; conditions: in vivo, read-out: Vz; method in brief: as §2
[21] = system: Mus musculus; test: Bioavailability in mouse at 10 mg/kg by HPLC analysis; type: ADME, organism-based; conditions: in vivo; method in brief: as §1
[22] = system: Mus musculus; test: Agonist activity at TrkB receptor in C57BL/J6 mouse brain assessed as TrkB phosphorylation at tyrosine 816 in hippocampus at 2.5 mg/kg, po administered qd for 21 days by immunoblotting analysis

Stability [2]	Activity [10]	SMILES	Activity [11]	Activity [13]	Activity [15]	Activity [16]	Activity [18]	Activity [22]	other results
Stable	Active	Cc1nc2ccc3c(=O)cc(-c4ccc(N5CCCC5)cc4)oc3c2[nH]1	Active	Active	Active	Non-toxic	Active	Active	half-life [1]: 58 min; Vd [3]: 10 L/kg; AUC(0-t) [4]: 19.1 ng·h/mL; AUC(0-t) [5]: 312 ng·h/mL; half-life [6]: 103 min; Cmax [7]: 7 ng/mL; inhibition at 3 µM [8]: 27.3%; AUC(0-inf) [9]: 21.6 ng·h/mL; AUC(0-inf) [12]: 320 ng·h/mL; Tmax [14]: 2 h; clearance [17]: 156 mL/min/kg; inhibition (INH) [19]: Not Active; Vd [20]: 23.1 L/kg; F [21]: 2%
Unstable	Active	O=c1cc(-c2ccc(N3CCCC3)cc2)oc2c1ccc1cc[nH]c12	Active	Active	Active	Non-toxic	Active	Active	–
